tim10-1 inh = growth inhibitors of tim10-1 mutant yeast, primary screen, luminescence, uHTS; S. cerevisiae tim10-1 ts strain growth, BacTiter-Glo, 24 h; inhibition, % at 20 µM; hit rate 2.2% among 330,000; AID 463190, 2010;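 active = inhibition of at least 40%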;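 note: mutant grown at 25 °C; 0% = DMSO wells with yeast and 100% = wells holding no yeast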
TIM10 inh = growth inhibitors of isogenic TIM10 control yeast, primary screen, counter-screen for tim10-1 yeast inhibitor project, luminescence, uHTS; AID 463195, 2010; inhibition, % at 10 µM; hit rate 1.4% among 330,000; S. cerevisiae TIM10 strain growth, BacTiter-Glo luminescence, 24 h;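 active = inhibition of 40% or more at the single tested concentration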;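 note: wild-type TIM10 isogenic control strain grown at permissive 25 °C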
UPR XBP1 act = activators of adaptive XBP1 UPR arm, primary screen, cell-based, CHO-XBP1 luciferase reporter, luminescence, uHTS; hit rate 0.33% among 330,000; IRE1-XBP1 UPR activation; percent of tunicamycin response, DMSO as zero; activation, % at 20 µM;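 active = versus positive control, 20 µM dose yields 30% or more activation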;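 note: 100% = tunicamycin at 10 µg/mL and 0% = DMSO only wells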
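Test system: CHO-XBP1 luciferase reporter cells | Buffer or medium: Serum-containing F12 medium, 10% FBS | Schedule: 6 h compound exposure at 37 °C, 5% CO2 | Detection: Steady-Glo luciferase glow luminescence, 10 min after reagent addition | Read-out basis: Activation, % of tunicamycin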
CHOP UPR activ = activators of apoptotic CHOP UPR arm, primary screen, cell-based, CHO-CHOP luciferase reporter, luminescence, uHTS. UPR activation; percent of tunicamycin response over DMSO baseline. activation, % at 10 µM. hit rate 0.34% among 330,000. AID 449763, 2010;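 active = at 10 µM dose, activation of 40% or more, normalized to positive control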;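 note: 100% = tunicamycin at 10 µg/mL and 0% = DMSO alone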
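Test system: CHO CHOP reporter cells. Input: 500 CHO-CHOP cells per well. Medium: F12 with 10% FBS. Technique: luciferase luminescence. Measure: percent activation relative to tunicamycin control. Dosing: 10 µM compound, 0.5% DMSO. Timing: 16-18 h cell attachment, then 6 h compound exposure, 37 °C.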
tim23-1 inh = growth inhibitors of tim23-1 mutant yeast, primary screen, luminescence, uHTS; S. cerevisiae tim23-1 growth, BacTiter-Glo luminescence, 24 h; inhibition, % at 20 µM; hit rate 1.3% among 330,000; AID 463212, 2010;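 active = growth inhibition of the mutant yeast at or above 50%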;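 note: temperature-sensitive mutant grown at 25 °C; plate controls were DMSO-treated mutant yeast for no effect and medium wells lacking yeast for full effect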
tim10-1 conf = growth inhibitors of tim10-1 mutant yeast, confirmation, single concentration, luminescence, S. cerevisiae; shares compounds with tim10-1 inh; S. cerevisiae tim10-1 ts strain growth, BacTiter-Glo, 24 h; inhibition, % at 20 µM; hit rate 56% among 7,400; AID 463213, 2010;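 active = inhibition of yeast growth at or above a set limit in either of two repeat tests at 20 µM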;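 note: tim10-1 mutant grown at permissive 25 °C to find synthetic lethal compounds; 0% = DMSO yeast wells and 100% = medium wells without yeast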
The depositor's hits bear a star; . = not tested or not shown. Most compounds without a hit are left out; they make up all but 3.9% or so of the library.

SMILES | tim10-1 inh | TIM10 inh | UPR XBP1 act | CHOP UPR activ | tim23-1 inh | tim10-1 conf
O=C(Nc1ccc(N2CCOCC2)cc1)c1ccc(Cl)c(S(=O)(=O)N2CCCC2)c1 | -5 | 4 | -2 | 4 | 20 | .
Cc1c(C)n(C)c2ccc(C(=O)Nc3cccc4ccccc34)cc12 | 43* | 24 | 0 | 1 | 38 | 32*
C/C(CC(=O)Nc1ccc(C)c(Cl)c1)=N\NC(=O)c1ccco1 | 41* | 31 | 0 | 3 | 45 | 0
CCN(CC(=O)NCc1cccs1)C(=O)c1ccc(-c2ccc(F)cc2)o1 | 6 | 11 | 0 | 1 | 25 | .
Cc1oc(-c2ccccc2F)nc1CSCC(=O)NC1CCC(C)CC1 (stereo not drawn) | 40* | 6 | -2 | 2 | 28 | -7
COc1cc(/C=N/O)c(Br)cc1OCC(=O)Nc1ccccc1C | -6 | -27 | 2 | 2 | -4 | .
CCOC(=O)C(=O)C1=C(N2CCOCC2)/C(=C\c2cccc([N+](=O)[O-])c2)CC1 | 41* | 22 | -2 | 0 | 47 | 25
CCOc1ccc(NC(=O)CN2CCN(S(=O)(=O)c3ccc(Cl)cc3)CC2)cc1 | 41* | 10 | -3 | -1 | 37 | 22
CCc1cc2c(=O)nc3n(c2s1)Cc1ccccc1/C3=C(/O)c1ccc(F)cc1 | 44* | 19 | 4 | 5 | 43 | 35*
N/C(=N\OC(=O)CCC1CCCCC1)c1cccnc1 | 46* | 17 | 9 | 1 | 27 | 38*
COc1ccc(S(=O)(=O)N2CCN(CC(=O)NC(Cc3ccccc3)C(C)=O)CC2)cc1 (stereo not drawn) | -4 | 5 | -3 | 1 | 0 | .
Cc1ccc(-c2nc(-c3ccccn3)no2)cc1 | 43* | 17 | -10 | -10 | 39 | 17
O=C1C(Cl)=C(NCCCO)C(=O)c2ccccc21 | 29 | 25 | -2 | 2 | 30 | .
CCc1ccc(N2C(=O)CC(N3CCC(C(=O)OC)CC3)C2=O)cc1 (stereo not drawn) | 43* | 11 | -2 | 1 | 22 | 42*
CC(C)(C)C1CCC(=O)N(CCSc2ccccc2)CC1 (stereo not drawn) | 15 | 10 | 1 | 3 | 29 | .
COc1ccc(S(=O)(=O)NC2CC(C)(C)NC(C)(C)C2)c2ccccc12 | -7 | -1 | -1 | 1 | -6 | .
CCCc1cc(C(=O)NNC(=S)Nc2cccc(C)c2)cs1 | 47* | 24 | 0 | 3 | 41 | 15
COc1ccc(C2/C=C\CN(C(=O)c3ccc(C)cc3)CC(=O)N2Cc2ccc(F)cc2)cc1 (stereo not drawn) | 40* | 13 | 3 | 2 | 8 | 21
CCCC(=O)Nc1sc2c(c1C(=O)Nc1ccccn1)CCCC2 | 45* | 25 | 0 | -1 | 25 | 23
Cc1cc2nc(/C(C#N)=C\c3ccc(-c4ccccc4C(=O)O)o3)[nH]c2cc1C | 46* | 10 | -1 | 0 | 30 | 39*
CCOC(=O)N1CCN(C2=C(NS(=O)(=O)c3ccccc3)C(=O)c3ccccc3C2=O)CC1 | 55* | 25 | -8 | 2 | 34 | 15
CC(C)Cc1nc2oc3c(NCC4CCCO4)ncnc3c2c2c1CCC2 (stereo not drawn) | 45* | 25 | 28 | 5 | 24 | 27
COc1cc(/C=N/N2C(=O)c3ccccc3NC2(C)c2cccc([N+](=O)[O-])c2)cc(Br)c1O (stereo not drawn) | 44* | 31 | -3 | -2 | 30 | 21
Cc1cc(C)c(N=Cc2c(O)n(-c3nccs3)c(=O)c3ccccc23)c(C)c1 | 41* | 36 | -1 | 2 | 42 | 32*
CC1=C(C(=O)NC2CC(C)(C)Cc3c2cnn3-c2cccc(F)c2)OCCO1 (stereo not drawn) | 21 | 19 | -3 | -2 | 38 | .
SMILES | tim10-1 inh | TIM10 inh | UPR XBP1 act | CHOP UPR activ | tim23-1 inh | tim10-1 conf
CC(C)CC(=O)c1c[nH]c(C(=O)N2CCN(Cc3ccccc3)CC2)c1 | 26 | 0 | -2 | -2 | 8 | .
Cc1ccc(-c2nc(-c3ccccn3)no2)cc1Cl | 40* | 24 | -8 | -8 | 44 | 15
CC(CCc1ccccc1)NS(=O)(=O)c1ccc(Cl)c(C(=O)O)c1 (stereo not drawn) | 12 | 11 | -1 | 0 | 2 | .
Cc1cc(C)cc(OCC(=O)Nc2ccc3c(c2)OCO3)c1 | -8 | 3 | 0 | -1 | 1 | .
Cc1cc(=O)n(CC(=O)Nc2cc(Cl)ccc2C)c(C(C)C)n1 | 10 | -2 | -1 | 0 | 0 | .
COc1ccc(C(O)(C(C)C)C(CN2CCOCC2)c2ccc(Cl)cc2)cc1 (stereo not drawn) | 39 | 15 | -1 | 0 | 40 | .
O=C(NC(NNc1ccc([N+](=O)[O-])cc1)(C(F)(F)F)C(F)(F)F)c1ccc(Cl)cc1 | 64* | 35 | 1 | -2 | 37 | 51*
C/C(CC(=O)Nc1ccc(Cl)c(C(F)(F)F)c1)=N\NC(=O)c1cccc(O)c1 | 35 | 31 | 1 | 2 | 42 | .
CC(=O)Nc1ccc(-c2csc(Nc3ccccn3)n2)cc1 | 62* | -26 | 1 | 7 | -6 | -39
O=C(O)CN1C(=O)/C(=C/C=C/c2ccccc2)SC1=S | 23 | 6 | -1 | -2 | 17 | .
Cc1noc(C)c1S(=O)(=O)N(C)C[C@H]1Oc2ccc(NS(=O)(=O)c3cn(C)cn3)cc2C(=O)N([C@H](C)CO)C[C@@H]1C | -14 | 2 | -1 | 1 | -21 | .
CCOC(=O)C1CCN(C(=O)C2CCCN(c3ncnc4c3nc3n4CCCCC3)C2)CC1 (stereo not drawn) | 2 | 20 | -2 | 0 | 6 | .
CC(Sc1nnnn1C)C(=O)Nc1ncc(Cl)cc1Cl (stereo not drawn) | -9 | 4 | -2 | -2 | -7 | .
COc1cc2c(cc1OC)/C(=C/c1ccc(Br)cc1)C(=O)OC2 | 43* | -13 | 6 | 0 | 49 | 16
COc1ccc(NC(=S)N(C)CC2COc3ccccc3O2)cc1 (stereo not drawn) | 23 | 20 | -3 | 1 | 29 | .
CSc1ccccc1NC(=O)CSc1nnc(Cc2ccccc2)o1 | -13 | -4 | 1 | 0 | 9 | .
O=C(Nc1cccc(S(=O)(=O)Nc2ccc(Cl)cc2)c1)c1cc2c(s1)CCCC2 | 40* | 23 | 0 | 1 | 25 | 16
CC(C)(C)[C@H]1COC(=O)CCC/C=C/C[C@H](CC(=O)NCCO)C(=O)N1 | -8 | -5 | 0 | 2 | -6 | .
COC(=O)c1ccc(C(C(=O)NC2CCCCC2)N(Cc2ccc(F)cc2)C(=O)Cc2cccs2)cc1 (stereo not drawn) | 15 | -6 | -1 | 0 | 8 | .

Source: PubChem BioAssay (Sanford-Burnham Center for Chemical Genomics)
